NPY1 pot ag – potentiates or activates human NPY-Y1 receptor; NPY-Y1 expressing cells, potentiator/agonist activation; activation, % at 3.6 µM; 220,000 compounds, 0.37% hits; AID 1304; in the data active means activation above about 33%, passing the limit was not always enough;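 further: cells stimulated with NPY at EC10 then isoproterenol at EC100; 0% = low agonist plus stimulus and 100% = saturating agonist plus stimulus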
NPY-Y2 PAM-ag – human NPY-Y2 potentiation or agonism, primary screen; P49146; cells expressing NPY-Y2, potentiator/agonist read-out; activation, % at 3.6 µM; 220,000 compounds, 0.45% hits; AID 1359; in the data active means activation above about 27%;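 further: cells stimulated with NPY near EC25 plus isoproterenol at EC100; 0% = vehicle plus submaximal agonist and 100% = vehicle plus saturating agonist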
Target sequence (P49146 whole entry, looked up): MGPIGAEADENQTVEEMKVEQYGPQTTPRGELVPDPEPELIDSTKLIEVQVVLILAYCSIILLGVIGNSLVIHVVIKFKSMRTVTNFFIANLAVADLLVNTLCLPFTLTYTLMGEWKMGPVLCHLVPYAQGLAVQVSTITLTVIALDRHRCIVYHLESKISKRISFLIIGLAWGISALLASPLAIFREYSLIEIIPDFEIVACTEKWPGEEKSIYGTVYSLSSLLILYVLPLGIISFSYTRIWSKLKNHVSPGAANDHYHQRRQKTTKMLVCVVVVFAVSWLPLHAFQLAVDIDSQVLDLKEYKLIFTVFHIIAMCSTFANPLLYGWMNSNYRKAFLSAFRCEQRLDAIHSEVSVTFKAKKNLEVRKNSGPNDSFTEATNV
NPY-Y2 antag – NPY-Y2 (human) receptor antagonism. NPY-Y2 expressing cells, antagonist mode. inhibition, % at 2.7 µM. P49146. 140,000 compounds, 0.99% hits; in the data active means inhibition above about 17%;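 further: 0% = vehicle with agonist challenge and 100% = reference antagonist with challenge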
NPY-Y1 antag – blocks the human neuropeptide Y Y1 receptor; 200,000 compounds, 1% hits; HEK293-CNG Y1 cells, membrane potential fluorescence; NPY at EC95, then isoproterenol; AID 1040; inhibition, % at 3.6 µM; P25929;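 active means inhibition above the campaign mean inhibition of all tested compounds plus 3 SD, cut at about 20% in these data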;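 further: 0% = DMSO wells given NPY plus isoproterenol and 100% = isoproterenol alone without NPY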
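Test system: HEK293 cells co-expressing NPY Y1 receptor and cyclic-nucleotide gated channel; Also added: NPY (25 nM), isoproterenol (1 µM), Ro 20-1724 (25 µM); Compound dosing: one concentration, 3.6 µM, in 0.4% DMSO; Timing: dye 3 h, compound 60 min room temperature, stimulation 45 min; Technique: Membrane-potential fluorescent dye readout.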
NPY-Y1 antag ct – human NPY-Y1 antagonism in NPY-Y2 counter-screen. shares compounds with NPY-Y2 antag. cell-based NPY-Y1 antagonism counterscreen. inhibition, % at 3.6 µM. 710 compounds, 19% hits. AID 1256; in the data active means inhibition above about 20%;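 further: cells challenged with NPY then isoproterenol with cAMP sensed through a CNG channel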
NPY2 antag conf – human NPY-Y2 antagonism, confirmation. shares compounds with NPY-Y2 antag. HEK293 NPY-Y2 CNG channel, membrane potential fluorescence. inhibition, % at 2.8 µM. 710 compounds, 32% hits;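 active means mean inhibition of triplicate wells above the hit cutoff set in the primary screen, cut at about 17% in these data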;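 further: 0% = DMSO with NPY challenge and 100% = BIIE0246 high control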
* hit, by the source's call; x = no result shown. This is a sample that favours compounds with a hit; in the whole collection about 1.8% have one here.

SMILES	NPY1 pot ag	NPY-Y2 PAM-ag	NPY-Y2 antag	NPY-Y1 antag	NPY-Y1 antag ct	NPY2 antag conf
COc1cccc(C(=O)Oc2cc3c4c(c2)C(C)=CC(C)(C)N4C(=O)C3=O)c1	-77	-31	46*	16	50*	82*
O=C(COC(=O)c1c2c(nc3ccccc13)CCCCC2)NCc1ccc2c(c1)OCO2	-21	-19	25*	17	23*	14
COc1cc([N+](=O)[O-])ccc1NC(=O)CCCOc1ccccc1	-33	-28	22*	7	7	10
CCC(NC(=O)Nc1nnc(C(F)(F)F)s1)(C(F)(F)F)C(F)(F)F	-44	25	25*	38*	x	x
NS(=O)(=O)c1ccc(CCNC(=O)CSc2nc3ccccc3c(=O)n2CCC(=O)N2CCCCC2)cc1	8	4	x	0	x	x
CCN(CC)CC#CCC(C)(c1ccccc1)c1ccccc1	-54	-26	18*	12	13	21*
O=C(O)CCC(=O)Nc1ccccc1N1CCOCC1	1	2	-1	-5	x	x
CCCOC(=O)COC(=O)c1ccccc1NC(=O)c1ccccc1	-70	-11	23*	15	16	9
CNC(=O)COC(=O)/C=C/c1cccc(F)c1	10	-3	x	1	x	x
COc1ccc(Cn2c(/C=C/c3ccccc3)nc3ccccc32)cc1	-59	-45	36*	16	14	24*
COc1cccc(Nc2nc(NCC3CCCO3)c3ccccc3n2)c1 (stereo not given)	-20	-5	24*	15	21*	14
COc1ccc(NC(=O)c2cccnc2SC)cc1OC	5	9	x	-2	x	x
CCCCC(CC)C(=O)NCC(C)NC(=O)C(CC)CCCC (stereo not given)	1	6	24*	7	17	8
CCN(CC)CC(O)COc1ccc2c(c1)c(C(C)=O)c(C)n2-c1ccccc1 (stereo not given)	-69	-35	17*	17	14	32*
O=c1[nH]c(Cc2ccccn2)nc2scc(-c3ccccc3Cl)c12	8	-10	x	-1	x	x
COc1ccc(-c2noc(-c3ccccc3-c3ccccc3)n2)cc1OC	-61	-25	18*	12	6	15
CC(=O)c1c(C)n(-c2ccccc2)c2ccc(OCC(O)CN3CCOCC3)cc12 (stereo not given)	-26	-24	14	5	x	x
COc1ccc(OC)c(-n2c(-c3cc(-c4ccc(F)cc4)n[nH]3)n[nH]c2=S)c1	-23	2	2	1	x	x
CCOc1ccc(N=c2oc3cc(O)ccc3cc2C(=O)NCC2CCCO2)cc1 (stereo not given)	2	-3	6	7	x	x
COC(=O)c1cc(-c2ccc(OC)c(OC)c2)on1	-36	-23	28*	12	28*	50*
O=C(COC(=O)/C=C/c1ccc(F)cc1)Nc1ccccc1-c1ccccc1	-19	-3	18*	3	12	14
COc1ccc(-c2nnc(SCc3ccc(C(=O)O)cc3)n2N)cc1	-21	8	x	x	x	x
CCOc1ccc(OCCSc2nnnn2C2CCCCC2)cc1	-21	-22	17*	19	9	14
NC(=O)c1c(NC(=O)CSc2nnc(-c3ccco3)n2-c2ccccc2)sc2c1CCC2	32	16	2	-2	x	x
O=C(OCCN1C(=O)c2ccccc2C1=O)c1cc(=O)[nH]c2ccccc12	-8	-11	1	6	x	x
SMILES	NPY1 pot ag	NPY-Y2 PAM-ag	NPY-Y2 antag	NPY-Y1 antag	NPY-Y1 antag ct	NPY2 antag conf
Cc1ccccc1CSc1nnc(-c2cnccn2)n1C	10	7	x	x	x	x
COc1ccc(NC(=O)c2n[nH]c(=O)c3ccccc23)cc1S(=O)(=O)N1CCCCC1	-18	-9	27*	4	15	19*
c1ccc(CSc2nc3ccccc3[nH]2)cc1	4	0	x	x	x	x
Cc1ccc(OCc2nc(C#N)c(NCc3ccc4c(c3)OCO4)o2)cc1	-66	-21	22*	11	11	9
C/C(=N\NC(=S)NCCc1ccccc1)c1ccc(C)cc1	-27	-20	17*	10	15	15
Cc1cccc2[nH]c(SCC(=O)N3CCOCC3)nc12	8	1	x	-1	x	x
CCOC(=O)c1cc(-c2ccco2)nc2c1c(C)nn2CCC#N	-6	-17	10	10	x	x

Source: PubChem (The Scripps Research Institute Molecular Screening Center)
